Values joined by “and” are separate entries in the source; they are usually repeats but may differ in a detail not shown here. Identical values can stand only once.
What was measured:
DnaK-DnaJ [1] = biological target: T1, DnaK-DnaJ (Escherichia coli, UniProt P0A6Y8); experiment: DnaJ-stimulated ATPase activity of DnaK; type: biochemical; conditions: result in words
Outline: (§1)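 Purified E. coli DnaK, DnaJ and GrpE (His-tagged, tag removed by TEV) and the synthetic NRLLLTG peptide. DnaK at 0.6 μM unless noted, with co-chaperone at stated levels, in 100 mM Tris-HCl, 20 mM KCl, 6 mM MgCl2, pH 7.4. Test compound added from DMSO stock. Phosphate release read by malachite green adaptation (absorbance 620 nm). Michaelis-Menten fit. Triplicates, three independent experiments.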

DnaK-GrpE [2] = biological target: T2, DnaK-GrpE (Escherichia coli, UniProt P0A6Y8); experiment: GrpE-stimulated ATPase activity of DnaK; type: biochemical; conditions: for Inhibition of the DnaK-GrpE combination (ATPase): result in words
Outline: as §1

Solubility = type: physicochemical; conditions: result in words
DnaK [3] = biological target: T3, DnaK (Escherichia coli, UniProt P0A6Y8); experiment: Intrinsic ATPase activity of DnaK alone; type: biochemical; conditions: result in words
Outline: as §1

DnaK-peptide = DnaK-peptide (Escherichia coli, UniProt P0A6Y8); experiment: Peptide substrate; type: biochemical; conditions: NRLLLTG peptide; result in words
Outline: as §1

DnaK [4] = biological target: T3, DnaK; experiment: Fluorescence polarization, binding of FITC-HLA peptide to DnaK; conditions: FP assay; result in words
DnaK [5] = biological target: T3, DnaK; experiment: Fluorescence polarization, binding of FAM-ATP to DnaK; conditions: for Competition with FAM-ATP for binding to DnaK: FP assay, result in words
DnaK-GrpE [6] = biological target: T2, DnaK-GrpE; experiment: Fluorescence-quenching assay, physical interaction between DnaK and GrpE; type: binding; conditions: result in words
DnaJ = DnaJ (Escherichia coli, UniProt P08622); experiment: Isothermal calorimetry, binding to DnaJ
GrpE = GrpE (Escherichia coli, UniProt P09372); experiment: Isothermal calorimetry, binding to GrpE
DnaK R56A = DnaK R56A (Escherichia coli, UniProt P0A6Y8, R56A); experiment: GrpE-stimulation of DnaK mutant R56A, ATPase assay; type: biochemical; conditions: result in words
DnaK M89A = DnaK M89A (Escherichia coli, UniProt P0A6Y8, M89A); experiment: GrpE-stimulation of DnaK mutant M89A, ATPase assay; type: biochemical; conditions: result in words
DnaK D233A = DnaK D233A (Escherichia coli, UniProt P0A6Y8, D233A); experiment: GrpE-stimulation of DnaK control mutant D233A, ATPase assay; type: biochemical; conditions: identical to wild type
DnaK [7] = biological target: T3, DnaK; experiment: Intrinsic tryptophan fluorescence of DnaK; type: binding
Outline: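 DnaK (5 μM) held in 25 mM HEPES, 10 mM KCl, 5 mM MgCl2, pH 7.5, with 1 mM ADP or ATP and test compound (e.g. 25 or 100 μM). Incubated 30 min at 37 °C in the dark. Excitation 290 nm; emission scanned 300–450 nm or read at 340 nm. Langmuir fit. Triplicate, three independent experiments.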

DnaK-DnaJ [8] = biological target: T1, DnaK-DnaJ; experiment: Fluorescence-quenching assay, binding of labeled DnaJ to DnaK; conditions: not statistically significant (p = 0.07)
[9] = DnaK 5 μM, 25 μM or 100 μM compound

T2 sequence (P09372 whole entry): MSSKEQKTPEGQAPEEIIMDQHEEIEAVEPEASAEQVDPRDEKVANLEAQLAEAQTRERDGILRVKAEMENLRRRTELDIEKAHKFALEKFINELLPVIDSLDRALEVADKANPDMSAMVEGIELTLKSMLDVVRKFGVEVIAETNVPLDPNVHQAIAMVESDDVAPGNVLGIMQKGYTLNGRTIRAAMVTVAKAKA
T2 sequence (P0A6Y8 whole entry): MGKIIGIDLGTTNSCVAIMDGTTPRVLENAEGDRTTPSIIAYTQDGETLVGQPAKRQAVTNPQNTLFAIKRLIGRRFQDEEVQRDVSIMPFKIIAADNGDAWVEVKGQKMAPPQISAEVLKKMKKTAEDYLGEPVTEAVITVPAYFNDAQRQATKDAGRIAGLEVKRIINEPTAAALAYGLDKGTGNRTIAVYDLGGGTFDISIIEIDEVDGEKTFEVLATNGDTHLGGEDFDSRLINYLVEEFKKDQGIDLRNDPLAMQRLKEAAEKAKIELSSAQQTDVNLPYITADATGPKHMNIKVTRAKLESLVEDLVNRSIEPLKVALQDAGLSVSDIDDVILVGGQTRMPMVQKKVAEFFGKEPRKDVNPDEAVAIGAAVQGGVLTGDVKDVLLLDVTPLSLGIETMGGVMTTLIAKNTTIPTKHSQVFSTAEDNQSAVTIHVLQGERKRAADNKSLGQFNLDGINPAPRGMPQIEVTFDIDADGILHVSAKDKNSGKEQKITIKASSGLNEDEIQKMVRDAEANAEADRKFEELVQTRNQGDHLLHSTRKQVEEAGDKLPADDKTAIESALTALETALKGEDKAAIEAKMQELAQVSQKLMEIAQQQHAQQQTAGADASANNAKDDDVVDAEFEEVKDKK
T3 sequence (P0A6Y8 whole entry): as above
T1 sequence (P0A6Y8 whole entry): as above
Chain of DnaK-peptide (P0A6Y8 whole entry): as above
Chain of DnaK M89A (P09372 whole entry): as the sequence (P09372 whole entry) above
Chain of DnaK M89A (P0A6Y8 whole entry M89A): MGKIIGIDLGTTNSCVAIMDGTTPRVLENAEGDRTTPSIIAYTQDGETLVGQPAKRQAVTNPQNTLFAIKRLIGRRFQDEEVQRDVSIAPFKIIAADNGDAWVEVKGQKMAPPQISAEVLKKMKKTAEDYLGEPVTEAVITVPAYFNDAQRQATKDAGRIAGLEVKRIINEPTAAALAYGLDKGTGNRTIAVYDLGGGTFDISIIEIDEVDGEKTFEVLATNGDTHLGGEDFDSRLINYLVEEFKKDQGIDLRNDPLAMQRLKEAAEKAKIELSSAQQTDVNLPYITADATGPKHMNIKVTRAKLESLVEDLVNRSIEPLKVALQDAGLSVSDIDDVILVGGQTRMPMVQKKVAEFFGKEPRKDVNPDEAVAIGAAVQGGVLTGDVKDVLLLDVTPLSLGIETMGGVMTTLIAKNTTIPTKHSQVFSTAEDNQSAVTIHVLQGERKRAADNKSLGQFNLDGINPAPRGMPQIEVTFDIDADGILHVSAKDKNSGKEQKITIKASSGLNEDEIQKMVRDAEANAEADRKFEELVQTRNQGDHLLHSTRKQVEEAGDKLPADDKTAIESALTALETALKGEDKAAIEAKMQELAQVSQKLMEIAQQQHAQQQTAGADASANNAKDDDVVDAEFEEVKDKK
Chain of GrpE (P09372 whole entry): as the sequence (P09372 whole entry) above
Chain of DnaK D233A (P0A6Y8 whole entry D233A): as the sequence (P0A6Y8 whole entry M89A) above, with A89M, D233A counted along it
Chain of DnaK D233A (P09372 whole entry, further chain): as the sequence (P09372 whole entry) above
Chain of DnaJ (P08622 whole entry): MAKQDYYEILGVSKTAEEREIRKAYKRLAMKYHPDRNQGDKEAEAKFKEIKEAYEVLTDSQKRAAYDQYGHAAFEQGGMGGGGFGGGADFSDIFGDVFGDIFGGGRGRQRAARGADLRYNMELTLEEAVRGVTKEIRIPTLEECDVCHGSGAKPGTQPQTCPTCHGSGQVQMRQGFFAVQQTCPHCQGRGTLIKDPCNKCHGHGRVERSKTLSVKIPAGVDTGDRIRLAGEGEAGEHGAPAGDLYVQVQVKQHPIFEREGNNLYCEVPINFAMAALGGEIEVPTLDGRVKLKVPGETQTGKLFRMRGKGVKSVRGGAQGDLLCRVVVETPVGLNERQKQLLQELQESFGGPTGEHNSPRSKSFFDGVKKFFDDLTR
Chain of DnaK R56A (P0A6Y8 whole entry R56A): as the sequence (P0A6Y8 whole entry M89A) above, with R56A, A89M counted along it
Chain of DnaK R56A (P09372 whole entry, further chain): as the sequence (P09372 whole entry) above

Structure (SMILES): O=c1c(O)c(-c2cc(O)c(O)c(O)c2)oc2cc(O)cc(O)c12 [Myr, myricetin]
- Inhibition of the DnaK-DnaJ combination (ATPase) (DnaK-DnaJ [1]): only inhibitors of the DnaK-DnaJ combination

Structure (SMILES): CC(=O)O[C@H]1C[C@@H]2CC[C@@H]3[C@H](CC[C@@]4(C)[C@H]3C[C@H]([N+]3(C)CCCCC3)[C@@H]4OC(C)=O)[C@@]2(C)C[C@@H]1[N+]1(C)CCCCC1 [PaBr, pancuronium bromide]
- Inhibition of the DnaK-GrpE combination (ATPase) (DnaK-GrpE [2]): only inhibitors of the DnaK-GrpE combination
- Solubility (Solubility): weakly soluble

Structure (SMILES): CCCc1nc2c(C)cc(-c3nc4ccccc4n3C)cc2n1Cc1ccc(-c2ccccc2C(=O)O)cc1 [Tel, telmisartan]
- Inhibition of the DnaK-DnaJ combination (ATPase) (DnaK-DnaJ [1]): little activity
- Inhibition of the DnaK-GrpE combination (ATPase) (DnaK-GrpE [2]): only inhibitors of the DnaK-GrpE combination
- Fold increase in Km of GrpE stimulation, wild type DnaK (DnaK-GrpE [2]; wild type DnaK): ~ 1.5 fold
- Activity against DnaK alone (intrinsic ATPase) (DnaK [3]): little activity
- Activity against DnaK-peptide substrate combination (ATPase) (DnaK-peptide): little activity
- Effect on apparent affinity of DnaK for FITC-HLA (DnaK [4]): no effect
- Competition with FAM-ATP for binding to DnaK (DnaK [5]): interfered with binding
- Effect on FAM-ATP binding, fold (DnaK [5]; reduced nucleotide affinity): 2 fold
- Effect on physical interaction between DnaK and GrpE (DnaK-GrpE [6]): no effect
- Kd (DnaJ): > 100 µM
- Kd (GrpE): > 100 µM
- Ability to block GrpE-stimulation of DnaK R56A (DnaK R56A): resistant
- Ability to block GrpE-stimulation of DnaK M89A (DnaK M89A): resistant
- Fold increase in Km of GrpE stimulation, DnaK D233A (DnaK D233A): ~ 1.5 fold

Structure (SMILES): COc1cc(C(=O)NS(=O)(=O)c2ccccc2C)ccc1Cc1cn(C)c2ccc(NC(=O)OC3CCCC3)cc12 [Zaf, zafirlukast]
- Inhibition of the DnaK-DnaJ combination (ATPase) (DnaK-DnaJ [1]): only inhibitors of the DnaK-DnaJ combination
- IC50 (DnaK-GrpE [2]): > 200 µM
- Inhibition of the DnaK-GrpE combination (ATPase) (DnaK-GrpE [2]): weak or no activity
- Activity against DnaK alone (intrinsic ATPase) (DnaK [3]): weak or no activity
- Activity against DnaK-peptide substrate combination (ATPase) (DnaK-peptide): has activity
- Kd (DnaK [7]; Apparent affinity KD for ATP-bound DnaK, ATP-bound DnaK): > 100 µM
- Kd (DnaK [7]; Apparent affinity KD for DnaK in the presence of ADP, ADP 1 mM): 52 ± 12 µM
- Decrease of tryptophan fluorescence intensity at 342 nm (DnaK [7]; [9]): ~ 25%
- Shift of tryptophan fluorescence peak (DnaK [7]; [9]): ~ 2 nm
- Effect on Trp fluorescence in the ATP-bound states (DnaK [7]; p = 0.06, result in words): no effect
- Effect on apparent affinity of DnaK for FITC-HLA (DnaK [4]): enhanced the apparent affinity
- Competition with FAM-ATP for binding to DnaK (DnaK [5]): unable to compete
- Weakening of binding of DnaJ to DnaK, fold (DnaK-DnaJ [8]): ~ 1.8 fold and ~ 2 fold

From paper PMC3783524 (ACS chemical biology, 2013)
